In paper PMC8821119 (Clinical breast cancer, 2021):
“And” between values parts separate entries of the source, which are not always exact repeats. Identical values can stand only once.

How the values were obtained:
[1] = system: patients with ER+ metastatic breast cancer; design: species or system human; details: in vivo
[2] = system: ER+ metastatic breast cancer; assay: Phase Ib trial: clinical response; type: in vivo, human; details: RO4929097 with exemestane
clinical = details: human, in vivo
T47D:PKCα cells = assay: Secondary mammosphere formation assay; type: cell-based; details: 7 days
Procedure, shortened: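 T47D cells electroporated with a PKCα plasmid; G418-resistant clone F2 was chosen for PKCα overexpression on Western blot and STR-authenticated as T47D. Secondary mammosphere cultures were treated with test compound (30 nM), alone or with a γ-secretase inhibitor (5 μM), at pilot-chosen concentrations. Mammospheres counted after 7 days; 3 independent experiments, mean ± standard deviation.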

Notch1 cleavage = details: cited from earlier work
plasma protein = details: cited from earlier work
[3] = system: HER2-enriched breast cancer; details: cited from earlier work
[4] = system: PKCα-overexpressing, Notch4-positive ER+ cells; details: reverses endocrine resistance; cited from earlier work
[5] = system: early stage ERα+ breast cancer patients; details: short-term MK0752 added to letrozole or tamoxifen, neo-adjuvant; cited from earlier work

For `CC(C)(C(=O)NCC(F)(F)C(F)(F)F)C(=O)N[C@@H]1C(=O)Nc2ccccc2-c2ccccc21` [RO4929097], the “Dose-Limiting Toxicity (DLT) observed” value [1] was “Rash”, the “Complete responses (CR)” value [2] was “No complete responses” and the “Patients with stable disease for ≥ 6 months” value [2] was “Twenty”. For the same compound, the “Total clinical benefit rate (CR+PR+SD ≥ 6 months)” value [2] was 20%, the “Partial response (PR), number of patients” value ([2]; 14 evaluable patients) was “one” and the “Progressive disease, number of patients” value ([2]; 14 evaluable patients) was 7 and 6. The “Stable disease (SD), number of patients” value ([2]; 14 evaluable patients) was 6 and 7, the “Estimated overall survival (OS) at 6 months” value ([2]; interval 60–100%) was 79% and the “Drug levels six days after dosing” value (clinical) was “nearly unquantifiable levels”. For the same compound, the AUC(0-t) (clinical; po, 20 mg) was 4550 ng·h/mL, the “Clearance mean (±st dev)” value (clinical; po, 20 mg) was 2.3 (±1.5) L/hr and the Cmax (clinical; po, 20 mg) was 266 ng/mL. The Tmax (clinical; po, 20 mg) was 3 h, the half-life (clinical; po, 20 mg) was 26 h and the AUC(0-t) (clinical; po, 30 mg) was 7710 ng·h/mL. For the same compound, the “Clearance mean (±st dev)” value (clinical; po, 30 mg) was 2.1 (±0.3) L/hr, the Cmax (clinical; po, 30 mg) was 1050 ng/mL and the Tmax (clinical; po, 30 mg) was 0.5 h. For the same compound, the half-life (clinical; po, 30 mg) was 20.7 h, the AUC(0-t) (clinical; po, 45 mg) was 10400 ng·h/mL and the “Clearance mean (±st dev)” value (clinical; po, 45 mg) was 2.8 (±2.2) L/hr. For the same compound, the Cmax (clinical; po, 45 mg) was 1110 ng/mL, the “Tmax mean (range)” value (clinical; po, 45 mg) was 1.5 (1–2) hr and the half-life (clinical; po, 45 mg) was 23.1 h. The AUC(0-t) (clinical; po, 90 mg) was 21100 ng·h/mL, the “Clearance mean (±st dev)” value (clinical; po, 90 mg) was 2.8 L/h and the Cmax (clinical; po, 90 mg) was 2080 ng/mL. The Tmax (clinical; po, 90 mg) was 4.3 h, the half-life (clinical; po, 90 mg) was 13.6 h and the AUC(0-t) (clinical; po, 140 mg) was 19700 ng·h/mL. The “Clearance mean (±st dev)” value (clinical; po, 140 mg) was 2.6 (±0.2) L/hr, the Cmax (clinical; po, 140 mg) was 1330 ng/mL and the half-life (clinical; po, 140 mg) was 33.4 h. The Mammosphere numbers (T47D:PKCα cells; RO4929097 alone (5 μM)) was “significantly decreased mammosphere numbers”, the “IC50s observed by the authors earlier” value (Notch1 cleavage) was “nanomolar range” and the IC50 (Notch1 cleavage; read-out: in vitro IC50 in cell-based assays for Notch1 cleavage) was 5 nM. The Plasma protein binding (plasma protein) was “highly plasma protein-bound”.
For `C=C1C[C@@H]2[C@H](CC[C@]3(C)C(=O)CC[C@@H]23)[C@@]2(C)C=CC(=O)C=C12` [exemestane, reference compound], the Protein-bound (plasma protein) is given as 90%.
For `C[C@]12CC[C@@H]3c4ccc(O)cc4C[C@@H](CCCCCCCCC[S+]([O-])CCCC(F)(F)C(F)(F)F)[C@H]3[C@@H]1CC[C@@H]2O` (some centres unmarked) [fulvestrant, reference compound], the “Mammosphere sensitivity to single agent” value (T47D:PKCα cells; fulvestrant alone (30 nM)) was “partially sensitive”.
For `O=S1(=O)N[C@@]2(CN1CC(F)(F)F)[C@@H]1CC[C@H]2Cc2ccc(/C=C/CN3CCC(C(F)(F)F)CC3)cc2C1` [MRK003], the “Effect on tumor volume” value ([3]; MRK003 alone) is listed as “virtually no effect on tumor volume”, the Tumor recurrence ([3]; MRK003 in combination with trastuzumab) is listed as “abrogated tumor recurrence” and the “Tumor response and toxicity” value [4] is listed as “causes tumor regression without significant toxicity”.
In the case of `O=C(O)CC[C@H]1CC[C@@](c2cc(F)ccc2F)(S(=O)(=O)c2ccc(Cl)cc2)CC1` [MK0752], the “Ki67 expression in tumors” value [5] is given as “significantly affected Ki67 expression” and the Toxicity [5] is given as “no significant toxicity”.
